According to ChEMBL document CHEMBL1131203, “Second generation "peptoid" CCK-B receptor antagonists: identification and development of N-(adamantyloxycarbonyl)-alpha-methyl-(R)-tryptophan derivative (CI-1015) with an improved pharmacokinetic profile” (J Med Chem, 1998):
pIC50: −log10 of the molar value. Activity calls are given as the source filed them. The calls are words filed in the database; no cut-off is given here.

How the values were obtained:
[1] = Maximum plasma concentration evaluated in 100% PEG solution at a dose of 20 mg/kg orally; format: ADME, organism-based; design: dose 20 mg/kg, route oral; conditions: po
Procedure, shortened: (§1)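 Fasted male Wistar rats, groups of 3–4, given a single oral 20 mg/kg dose in the stated vehicle. Heparinized plasma was collected from an implanted jugular-vein cannula at serial times out to 24 h, kept frozen, and assayed by validated HPLC-fluorescence. Cmax, tmax, AUC(0–∞) and terminal t1/2 were obtained by noncompartmental analysis. Values are means (%RSD).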

[2] = Maximum plasma concentration evaluated in HP-beta-CD solution at a dose of 20 mg/kg orally; format: ADME, organism-based; design: dose 20 mg/kg, route oral; conditions: po; procedure, shortened: as §1
[3] = Maximum plasma concentration was evaluated in 0.5% methylcellulose suspension at a dose of 20 mg/kg orally; format: ADME, organism-based; design: dose 20 mg/kg, route oral; conditions: po; procedure, shortened: as §1
[4] = Maximum plasma concentration was evaluated in DMA:H2O solution at a dose of 20 mg/kg orally; format: ADME, organism-based; design: dose 20 mg/kg, route oral; conditions: po; procedure, shortened: as §1
[5] = Pharmacokinetic parameter AUC was evaluated in 0.5% methylcellulose suspension at a dose of 20 mg/kg orally; format: ADME, organism-based; design: dose 20 mg/kg, route oral; conditions: in vivo, po; procedure, shortened: as §1
[6] = Pharmacokinetic parameter AUC was evaluated in 100% PEG solution at a dose of 20 mg/kg orally; format: ADME, organism-based; design: dose 20 mg/kg, route oral; conditions: in vivo, po; procedure, shortened: as §1
[7] = Pharmacokinetic parameter AUC was evaluated in DMA:H2O solution at a dose of 20 mg/kg orally; format: ADME, organism-based; design: dose 20 mg/kg, route oral; conditions: in vivo, po; procedure, shortened: as §1
[8] = Pharmacokinetic parameter AUC was evaluated in HP-beta-CD solution at a dose of 20 mg/kg orally; format: ADME, organism-based; design: dose 20 mg/kg, route oral; conditions: in vivo, po; procedure, shortened: as §1
[9] = Absolute oral bioavailability evaluated in 0.5% methylcellulose suspentionat a dose of 20 mg/kg orally; format: ADME, organism-based; conditions: eutheria, in vivo
Procedure, shortened: (§2)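 Fasted male Wistar rats, groups of 3–4, given a single 20 mg/kg dose po or iv in the stated vehicle. Heparinized plasma was drawn from a jugular-vein cannula at serial times out to 24 h and assayed by validated HPLC-fluorescence. Absolute bioavailability is the dose-normalized ratio of AUC after po dosing to AUC after iv dosing.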

[10] = Absolute oral bioavailability was evaluated in 100% PEG solution at a dose of 20 mg/kg orally; format: ADME, organism-based; conditions: eutheria, in vivo; procedure, shortened: as §2
[11] = Absolute oral bioavailability was evaluated in DMA:H2O solution at a dose of 20 mg/kg orally; format: ADME, organism-based; conditions: eutheria, in vivo; procedure, shortened: as §2
[12] = Oral bioavailability (dosed in HP-beta-CD solution) (dose 20 mg/kg p.o.); format: ADME, organism-based; conditions: eutheria, in vivo; procedure, shortened: as §2
[13] = Pharmacokinetic parameter tmax evaluated in 0.5% methylcellulose suspension at a dose of 20 mg/kg orally; format: ADME, organism-based; design: dose 20 mg/kg, route oral; conditions: in vivo, po; procedure, shortened: as §1
[14] = Pharmacokinetic parameter tmax was evaluated in DMA:H2O solution at a dose of 20 mg/kg orally; format: ADME, organism-based; design: dose 20 mg/kg, route oral; conditions: in vivo, po; procedure, shortened: as §1
[15] = Pharmacokinetic parameter tmax was evaluated in HP-beta-CD solution at a dose of 20 mg/kg orally; format: ADME, organism-based; design: dose 20 mg/kg, route oral; conditions: in vivo, po; procedure, shortened: as §1
[16] = Pharmacokinetic parameter half-life was evaluated in 100% PEG solution; format: ADME, organism-based; conditions: in vivo; procedure, shortened: as §1
[17] = Pharmacokinetic parameter half-life was evaluated in DMA:H2O solution at a dose of 20 mg/kg orally; format: ADME, organism-based; design: dose 20 mg/kg, route oral; conditions: in vivo, po; procedure, shortened: as §1
[18] = Pharmacokinetic parameter half-life was evaluated in HP-beta-CD solution at a dose of 20 mg/kg orally; format: ADME, organism-based; design: dose 20 mg/kg, route oral; conditions: in vivo, po; procedure, shortened: as §1
[19] = biological target: T1, Gastrin/cholecystokinin type B receptor (Mus musculus, UniProt P56481); experiment: Inhibitory concentration against radioligand [125I]Bolton-Hunter labeled CCK-8 to cholecystokinin type B receptor in the mouse cerebral cortex; format: tissue-based
T1 sequence (P56481 whole entry): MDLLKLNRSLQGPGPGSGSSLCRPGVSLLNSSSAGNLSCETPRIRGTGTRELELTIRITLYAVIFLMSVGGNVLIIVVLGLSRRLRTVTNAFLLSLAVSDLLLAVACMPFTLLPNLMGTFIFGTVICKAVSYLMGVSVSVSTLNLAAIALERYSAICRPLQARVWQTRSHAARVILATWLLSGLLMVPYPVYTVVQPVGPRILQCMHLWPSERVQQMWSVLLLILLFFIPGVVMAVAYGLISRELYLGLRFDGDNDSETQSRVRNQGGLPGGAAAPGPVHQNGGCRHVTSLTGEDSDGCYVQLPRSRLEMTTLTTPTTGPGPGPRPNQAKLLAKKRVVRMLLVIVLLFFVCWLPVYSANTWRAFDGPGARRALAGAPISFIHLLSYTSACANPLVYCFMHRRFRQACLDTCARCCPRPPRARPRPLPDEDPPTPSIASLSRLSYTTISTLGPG

[20] = biological target: T2, Cholecystokinin receptor type A (Rattus norvegicus, UniProt P30551); experiment: Inhibitory concentration against radioligand [125I]Bolton-Hunter labeled CCK-8 to cholecystokinin type A receptor in the rat pancreas
T2 sequence (P30551 whole entry): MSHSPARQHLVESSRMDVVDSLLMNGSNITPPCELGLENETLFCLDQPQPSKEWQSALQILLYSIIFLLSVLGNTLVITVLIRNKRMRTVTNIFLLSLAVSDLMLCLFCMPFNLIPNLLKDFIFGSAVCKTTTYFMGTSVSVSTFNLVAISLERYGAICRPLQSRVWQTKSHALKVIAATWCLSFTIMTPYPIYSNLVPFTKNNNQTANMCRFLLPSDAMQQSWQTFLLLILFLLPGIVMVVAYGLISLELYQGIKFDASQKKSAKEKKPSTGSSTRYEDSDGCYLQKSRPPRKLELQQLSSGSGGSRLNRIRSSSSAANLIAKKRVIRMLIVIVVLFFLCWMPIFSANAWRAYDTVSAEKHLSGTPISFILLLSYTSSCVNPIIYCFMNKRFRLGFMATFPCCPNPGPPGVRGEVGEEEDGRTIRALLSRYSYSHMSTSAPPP

Mus musculus [21] = experiment: Concentration in forebrain after intravenous injection evaluated after 10 min. at a dose of 1 mg/kg; format: functional
Procedure, shortened: (§3)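 Ex vivo binding: mice were dosed iv with compound or vehicle, given either as saline or as 10% EtOH–60% propylene glycol–30% saline. Forebrains were taken at 5, 10 or 20 min, homogenized in HEPES buffer with bacitracin at pH 7.2, and incubated with 50 pM [125I]BH-CCK8s for 2 h at 22 °C. After filtration, bound radioligand was gamma-counted and read against calibration curves prepared in vehicle tissue. Detection limit was about 1 pmol/forebrain. n = 3–13.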

Mus musculus [22] = experiment: Concentration in forebrain after intravenous injection evaluated after 20 min. at a dose of 1 mg/kg; format: functional; procedure, shortened: as §3
Mus musculus [23] = experiment: Concentration in forebrain after intravenous injection evaluated after 5 min. at a dose of 1 mg/kg; format: functional; procedure, shortened: as §3
[24] = Ratio of IC50 towards CCK-A receptor and CCK-B receptor
[25] = Pharmacokinetic parameter tmax was evaluated in 100% PEG solution at a dose of 20 mg/kg orally; format: ADME, organism-based; design: dose 20 mg/kg, route oral; conditions: in vivo, po; procedure, shortened: as §1
[26] = Pharmacokinetic parameter AUC was evaluated in saline solution at a dose of 20 mg/kg orally; format: ADME, organism-based; design: dose 20 mg/kg, route oral; conditions: in vivo, po; procedure, shortened: as §1
[27] = Pharmacokinetic parameter AUC was evaluated in Hp-beta-CD solution; format: ADME; procedure, shortened: as §1
[28] = Maximum plasma concentration was evaluated in Hp-beta-CD solution at a dose of 20 mg/kg orally; format: ADME, organism-based; design: dose 20 mg/kg, route oral; conditions: po; procedure, shortened: as §1
[29] = Maximum plasma concentration was evaluated in saline solution at a dose of 20 mg/kg orally; format: ADME, organism-based; design: dose 20 mg/kg, route oral; conditions: po; procedure, shortened: as §1
[30] = Absolute oral bioavailability was evaluated in Hp-beta-CD solution at a dose of 20 mg/kg orally; format: ADME, organism-based; conditions: eutheria, in vivo; procedure, shortened: as §2
[31] = Absolute oral bioavailability was evaluated in saline solution at a dose of 20 mg/kg orally; format: ADME, organism-based; conditions: eutheria, in vivo; procedure, shortened: as §2
[32] = Pharmacokinetic parameter tmax was evaluated in Hp-beta-CD solution at a dose of 20 mg/kg orally; format: ADME, organism-based; design: dose 20 mg/kg, route oral; conditions: in vivo, po; procedure, shortened: as §1
[33] = Pharmacokinetic parameter tmax was evaluated in saline solution at a dose of 20 mg/kg orally; format: ADME, organism-based; design: dose 20 mg/kg, route oral; conditions: in vivo, po; procedure, shortened: as §1
Mus musculus [34] = experiment: Concentration in forebrain after intravenous injection evaluated after 10 min. at a dose of 10 mg/kg; Below low level of detection; format: functional, organism-based; design: dose 10 mg/kg; procedure, shortened: as §3
Mus musculus [35] = experiment: Concentration in forebrain after intravenous injection evaluated after 20 min. at a dose of 10 mg/kg; format: functional; procedure, shortened: as §3
Mus musculus [36] = experiment: Concentration in forebrain after intravenous injection evaluated after 5 min. at a dose of 10 mg/kg; format: functional; procedure, shortened: as §3

SMILES: C[C@](Cc1c[nH]c2ccccc12)(NC(=O)OC1C2CC3CC(C2)CC1C3)C(=O)N[C@H](CO)Cc1ccccc1 (stereo partly specified)
- Cmax [1]: 167 ng/mL
- Cmax [2]: 416 ng/mL
- Cmax [3]: 42 ng/mL
- Cmax [4]: 212 ng/mL
- AUC [5]: 188 ng·h/mL
- AUC [6]: 886 ng·h/mL
- AUC [7]: 890 ng·h/mL
- AUC [8]: 1440 ng·h/mL
- bioavailability [9]: 2%
- bioavailability [10]: 9.6%
- bioavailability [11]: 9.6%
- bioavailability [12]: 16%
- Tmax [13]: 2.9 h
- Tmax [14]: 1.2 h
- Tmax [15]: 0.9 h
- half-life [16]: 1.1 h
- half-life [17]: 2.3 h
- half-life [18]: 1.5 h
- pIC50 [19]: 8.20
- pIC50 [20]: 6.11
- Brain level (Mus musculus [21]): 68 pmol/forebrain
- Brain level (Mus musculus [22]): 43 pmol/forebrain
- Brain level (Mus musculus [23]): 40 pmol/forebrain
- Ratio [24]: 123
- Tmax [25]: 2.8 h

SMILES: C[C@](Cc1c[nH]c2ccccc12)(NC(=O)OC1[C@H]2C[C@@H]3C[C@@H](C[C@H]1C3)C2)C(=O)NC[C@H](NC(=O)CCC(=O)O)c1ccccc1 (stereo partly specified) [CI-988]
- AUC [26]: 134 ng·h/mL
- AUC [27]: 2.3 ng·h/mL
- Cmax [28]: 5 ng/mL
- Cmax [29]: 32 ng/mL
- bioavailability [30]: < 1%
- bioavailability [31]: 3.2%
- Tmax [32]: 0.25 h
- Tmax [33]: 2.3 h
- Brain level (Mus musculus [34]): inactive
- Brain level (Mus musculus [35]): 8 pmol/forebrain
- Brain level (Mus musculus [36]): 10 pmol/forebrain
